Bioassay records deposited in PubChem BioAssay by several laboratories.
Sampled rows, rich in hits. Any-hit rate of the full collection: about 5.9%.
Pyk2 oligo antag – blocks oligomerization of human Pyk2 in cells | 99,000 compounds, 0.83% hits | Q293 cells, Pyk2 FERM NanoBiT luminescence; stronger effect = lower value | Q14289 | AID 1347419 | z-score (the deposit names both 25 µM and 10 µM);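 active means Z-score of -3 or lower, scaled per plate to the spread of control and sample wells; inactive means z-score above -3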;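 further: negative z-score means lost luminescence so less FERM oligomerization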
Target sequence (Q14289 whole entry, looked up): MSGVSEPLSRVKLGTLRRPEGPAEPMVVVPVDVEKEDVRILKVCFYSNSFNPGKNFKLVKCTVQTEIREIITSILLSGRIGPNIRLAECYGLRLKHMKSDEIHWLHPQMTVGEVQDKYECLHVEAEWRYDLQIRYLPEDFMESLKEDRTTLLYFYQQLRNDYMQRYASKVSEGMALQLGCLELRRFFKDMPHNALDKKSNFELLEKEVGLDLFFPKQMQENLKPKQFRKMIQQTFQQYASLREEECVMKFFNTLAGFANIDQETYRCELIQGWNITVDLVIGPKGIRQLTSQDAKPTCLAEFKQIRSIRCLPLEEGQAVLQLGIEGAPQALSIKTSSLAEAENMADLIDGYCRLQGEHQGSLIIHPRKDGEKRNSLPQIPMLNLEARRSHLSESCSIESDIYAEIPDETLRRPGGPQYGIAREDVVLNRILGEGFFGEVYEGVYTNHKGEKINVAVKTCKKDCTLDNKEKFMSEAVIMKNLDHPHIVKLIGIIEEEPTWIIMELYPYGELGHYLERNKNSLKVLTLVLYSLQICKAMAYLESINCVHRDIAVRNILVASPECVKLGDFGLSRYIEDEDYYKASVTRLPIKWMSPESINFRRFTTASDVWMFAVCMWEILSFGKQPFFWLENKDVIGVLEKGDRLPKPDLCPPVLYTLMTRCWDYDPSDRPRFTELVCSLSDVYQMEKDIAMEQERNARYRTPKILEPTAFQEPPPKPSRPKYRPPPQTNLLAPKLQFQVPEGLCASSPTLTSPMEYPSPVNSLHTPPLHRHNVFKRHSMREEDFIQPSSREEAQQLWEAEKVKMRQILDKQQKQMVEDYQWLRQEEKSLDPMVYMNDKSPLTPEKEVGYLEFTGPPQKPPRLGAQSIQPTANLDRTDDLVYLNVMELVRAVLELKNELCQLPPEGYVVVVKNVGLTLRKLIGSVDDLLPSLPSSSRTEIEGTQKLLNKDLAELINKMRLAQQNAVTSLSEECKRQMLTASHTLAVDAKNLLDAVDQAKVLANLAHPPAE
HUVEC inhibit – blocks proliferation of human endothelial cells; HUVEC proliferation, CellTiter-Glo luminescence, 72 h; stronger effect = lower value; viability, % at 10 µM (by protocol); 86,000 compounds, 1.1% hits; AID 648;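 active means viability at or below 30%; inactive means viability above 30%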;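 further: 100% = median luminescence of DMSO-only cell control wells on each plate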
H69AR growth 86K – growth inhibitors of human H69AR lung tumor cells | viability, % at 10 µM | AID 598 | 85,000 compounds, 6% hits | H69AR lung tumor viability, ATP luminescence, 72 h; stronger effect = lower value;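 active means viability at or below 40%; inactive means viability above 40%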;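 further: multidrug resistant small cell line overexpressing MRP-1 efflux transporter; 100% = mean luminescence of untreated control wells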
MT1-MMP txn act – activates MT1-MMP transcription; HT1080 MT1-MMP promoter luciferase reporter, luminescence, overnight; stronger effect = higher value; activation factor at 10 µM; 86,000 compounds, 0.16% hits;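 active means activation factor of at least 2 for MT1-MMP transcription at 10 µM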
Lung fibro prol – blocks proliferation of human lung fibroblasts. LL 47 human lung fibroblast viability, ATP luminescence; stronger effect = lower value. viability, % at 10 µM. 85,000 compounds, 1.1% hits. AID 719;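 active means viability at or below 50% in the single dose screen; inactive means viability above 50%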;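 further: compound exposure lasted 72 h before the ATP readout; 100% = median luminescence of untreated cell-only wells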
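material = human LL 47 lung fibroblast cells | dosing = compounds added from tenfold dosing solution, 0.1% DMSO final | timing = overnight cell rest, 72 h compound treatment at 37 °C | measured by = CellTiter-Glo luminescence measuring cellular ATP | evaluation = % viability versus median cells-only luminescence | control set = cell-only wells, no compound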
Jurkat tox 60K – cytotoxicity toward Jurkat cells; Jurkat E6.1 viability, ATP luminescence, 48 h; inhibition, % at 4 µM; 56,000 compounds, 1.2% hits; AID 463;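 active means inhibition above the mean inhibition of all tested compounds plus 3 SD, cut at about 28% in these data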
* hit, by the source's call; . = not tested or not shown.

SMILES | Pyk2 oligo antag | HUVEC inhibit | H69AR growth 86K | MT1-MMP txn act | Lung fibro prol | Jurkat tox 60K
Cc1cc(C)n(-c2nc3c(c(=O)[nH]c(=O)n3C)n2CCc2ccccc2)n1 | 0.23 | 77 | 24* | 1 | 92 | 13
COc1cccc(N2CCN(c3ncnc4c3[nH]c3ccc(F)cc34)CC2C)c1 (centres undefined) | -1.8 | 2.3* | 4.0* | 0.3 | 1.9* | .
CCN(CC)c1ccc(NC(=O)Nc2cccc(C(C)=O)c2)cc1 | 0.07 | 77 | 80 | 1.1 | 100 | 10
CC(C)(C)C1CCc2c(sc(NC(=O)c3cc(C4CC4)on3)c2C#N)C1 (centres undefined) | . | 79 | 72 | 1.1 | 90 | 7
Cn1c(=O)c(C(=O)Nc2cccnc2)c(O)c2ccccc21 | . | 44 | 12* | 1.6 | 78 | .
COc1ccc(-c2ccc(C#N)c(SCC(=O)Nc3sc4c(c3C#N)CCC4)n2)cc1 | 0.23 | 92 | 81 | 1.1 | 99 | .
CN1CCN(/C=N/c2c(C#N)cnn2Cc2ccccc2)CC1 | 0.93 | 100 | 85 | 1.2 | 99 | 4
CCN(CC)S(=O)(=O)c1ccc(-c2nnc(SCc3nnc(-c4ccccc4)o3)o2)cc1 | 0.59 | 53 | 20* | 1 | 69 | 1
CN(CC(=O)Nc1cccc2c1CCCC2)S(=O)(=O)c1ccccc1 | -0.93 | . | . | . | . | .
COc1ccccc1NC(=O)CC1C(=O)NCCN1C(=O)Nc1ccc(Cl)c(Cl)c1 (centres undefined) | -0.29 | 15* | 53 | 1 | 86 | -5
Cc1c(Cl)cccc1Nc1nc(N)nc(CSCCO)n1 | -0.28 | 89 | 4.3* | 1.1 | 102 | 10
CCOC(=O)C1=C(C)N=c2s/c(=C3\C(=O)Nc4ccccc43)c(=O)n2C1c1ccc2c(c1)OCO2 (centres undefined) | 0.08 | 73 | 27* | 1.1 | 91 | -2
Cc1ccc(SCC(=O)NC(C)(C)C)cc1 | 0.57 | 94 | 109 | 1.4 | 99 | .
Clc1ccc(N=c2ssnc2Cl)cc1 | 1.4 | 67 | 1.9* | 1.7 | 84 | .
CC1CC(C)(C)Nc2ccc(OC(=O)c3ccco3)cc21 (centres undefined) | -1.6 | 5.7* | 1.1* | . | 1.7* | 9
CCCCCn1c(=NC(C)=O)c(C#N)cc2c(=O)n3cccc(C)c3nc21 | . | 90 | 50 | 1.3 | 89 | -3
COc1ccc(N=Cc2sc3ccccc3c2Cl)cc1 | -0.53 | . | . | . | . | .
O=C(CS(=O)(=O)c1ccccc1)N1CCCCCC1 | -0.36 | 88 | 103 | 1.4 | 98 | -1
COc1ccc(C2=CC(c3sccc3C)n3nnnc3N2)cc1 (centres undefined) | -0.47 | 91 | 40 | 1.5 | 94 | 2
COc1cc(C(=O)OCCN2CCCCC2)ccc1O | 0.21 | . | . | 1.1 | . | .
COc1ccccc1NC(=O)N1CCC(c2nnc(SCC(N)=O)n2C)CC1 | 1.5 | 108 | 98 | 1.1 | 107 | .
O=[N+]([O-])c1ccc(/C=N/Nc2nc(N3CCCCCC3)nc(N3CCCCCC3)n2)o1 | -0.27 | 70 | 28* | 1.2 | 85 | .
CC(C)Oc1ccc(C(=O)Nc2ccccc2N2CCCC2)cc1 | -0.11 | 111 | 32* | . | 88 | .
O=S(=O)(c1ccc(Br)cc1)N1CCN(c2ccc3nnc(-c4ccccc4)n3n2)CC1 | . | 82 | 30* | . | 101 | .
O=c1[nH]c(=O)n(Cc2ccco2)c2c1C(C(F)(F)F)(C(F)(F)F)N=C(c1ccc(F)cc1)N2 | -1.3 | 75 | 72 | 1.1 | 79 | .
SMILES | Pyk2 oligo antag | HUVEC inhibit | H69AR growth 86K | MT1-MMP txn act | Lung fibro prol | Jurkat tox 60K
N#Cc1c(NC(=O)CCC(=O)O)sc2c1CCCC2 | 0.71 | 104 | 98 | 1 | 92 | .
CCOC(=O)c1c(N)nn(C(C)=O)c1-c1ccccc1 | 2.2 | 84 | 86 | 1.2 | 98 | 1
CCC(C)(C)n1nnnc1C(c1cc2cc(C)cc(C)c2[nH]c1=O)N1CCN(Cc2ccc3c(c2)OCO3)CC1 (centres undefined) | 0.13 | 93 | 8.6* | 1.1 | 25* | .
OCC#CCSc1nnc(-c2ccc(Br)cc2)o1 | 1.1 | 85 | 71 | 1.1 | 95 | 8
Cc1cc(N2CCN(C/C=C/c3ccccc3)CC2)n2ncnc2n1 | 0.19 | 106 | 69 | 1 | 97 | 37*
O=C(NCC12CC3CC(CC(C3)C1)C2)c1cc2n(n1)C(C(F)(F)F)CC(c1ccco1)N2 (centres undefined) | -1.2 | 55 | 34* | 1.1 | 78 | 3
